# From ChEMBL document CHEMBL1142103, “Bioactive lignans from Peperomia heyneana” (J Nat Prod, 2007)
# Legend:
# [1] = system: Human immunodeficiency virus 1; assay: Antiviral activity against on HIV1 3b infected C8166 cells assessed as syncytial cell formation after 3 days; type: functional, organism-based; settings: Human immunodeficiency virus 1, 3b, C8166, 72 h
# How it was run: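 C8166 cells (8 × 10^5/mL) seeded with serial concentrations of compound, then infected with HIV-1 IIIB at 1300 TCID50/well; 3 days at 37 °C, 5% CO2. Syncytia (multinucleated giant cells) counted per well under inverted microscope; percent inhibition of syncytium formation versus untreated infected controls gives EC50.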
# [2] = Selectivity index, ratio of CC50 for C8166 cells to IC50 for HIV1 infected C8166 cells; type: functional
# How it was run: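 Therapeutic index computed as CC50 (MTT viability of uninfected C8166, 72 h) divided by EC50 (inhibition of HIV-1 IIIB syncytium formation in C8166, 3 days), both run in parallel.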
# [3] = Cytotoxicity against C8166 cells by MTT method; type: cell-based; settings: human
# How it was run: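 Uninfected C8166 cells (4 × 10^5/mL) exposed to graded compound concentrations for 72 h at 37 °C, 5% CO2. Supernatant removed, MTT (5 mg/mL stock in PBS) added for 4 h, formazan dissolved in 50% DMF–20% SDS, absorbance read at 595/630 nm. CC50 (50% loss of viable cells) taken from dose-response curve.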
SMILES,EC50 [1] [µM],Ratio CC50/EC50 [2],CC50 [3] [µM]
COc1cc([C@H]2O[C@H](c3cc(OC)c4c(c3)OCO4)[C@@H](COC(C)=O)[C@@H]2CO)cc(OC)c1O,49.8,4.6,229
COc1cc(C(c2cc(OC)c(OC)c(OC)c2)C2COC(=O)C2C)cc(O)c1OC (stereo not drawn),27.3,5.1,140
COc1cc(C(c2cc(OC)c3c(c2)OCO3)[C@@H]2COC(=O)[C@H]2C)cc2c1OCO2 [PEPEROMIN A],5.3,8.2,43.2
COc1cc([C@@H](c2cc(OC)c3c(c2)OCO3)[C@@H]2COC(=O)[C@H]2C)cc(OC)c1OC [PEPEROMIN B],5.4,9.1,49.1
COc1cc(C(c2cc(OC)c(OC)c(OC)c2)[C@@H]2COC(=O)[C@H]2C)cc(OC)c1OC [PEPEROMIN C],42.6,4.5,192
Cc1cn([C@H]2C[C@H](N=[N+]=[N-])[C@@H](CO)O2)c(=O)[nH]c1=O [ZIDOVUDINE],0.017,> 100000,4550
